# Experimental data published in ChEMBL document CHEMBL1122480, “Synthesis and pharmacological studies of 4,4-disubstituted piperidines: a new class of compounds with potent analgesic properties” (J Med Chem, 1983).
# What was measured:
# Mus musculus [1] = test: Analgesic activity using PQW test, oral administration; format: functional
# Method in brief: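 Oral drug in mice, followed by phenylbenzoquinone-induced writhing. Analgesia is scored as fewer abdominal contractions in a group of five animals than in a control group. ED50 is the dose that reduces contractions by 50%, estimated graphically by the Litchfield method. Otherwise the percentage of animals showing analgesia is given.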
# Mus musculus [2] = test: Analgesic activity in tail flick test, oral administration; format: functional
# Method in brief: (§1)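 Mouse tail-flick test against a noxious heat stimulus (D'Amour–Smith method), with drug given by the stated route. […] Where no exact ED50 was obtained, the percentage of animals showing analgesia is reported.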
# Mus musculus [3] = test: Analgesic activity in tail flick test, subcutaneous administration; format: functional; method in brief: as §1
# Opioid receptor [4] = target: T1, Opioid receptor (Rattus norvegicus, UniProt P33533+P34975+P33535); test: Inhibition of [3H]naloxone binding to rat brain membrane with 100 mM NaCl.
# Opioid receptor [5] = target: T1, Opioid receptor; test: Inhibition of [3H]-Naloxone binding to rat brain membrane without NaCl
# Mus musculus [6] = test: 5 HTP (5-hydroxytryptophan) antagonism in mouse 0.5 hr after subcutaneous administration (0.003-0.1 dose range).; format: functional; details: sc
# Method in brief: (§2)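 Mice received drug sc over the stated dose range, then DL-5-hydroxytryptophan to induce head twitches. ED50 is the dose that cut the mean number of head twitches by 50% versus a saline-treated control group (N = 5-10). It was estimated graphically by the Litchfield method.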
# Mus musculus [7] = test: 5 HTP (5-hydroxytryptophan) antagonism in mouse 0.5 hr after subcutaneous administration (0.01-0.3 dose range).; format: functional; details: sc; method in brief: as §2
# [8] = target: T2, Serotonin (5-HT) receptor (Homo sapiens) (UniProt P30939+P41595+Q13639+P28222+P46098+P08908+P28221+P28223+P28335+P28566+P34969+P50406+P47898+A5X5Y0+O95264+Q70Z44+Q8WXA8); test: Serotonin antagonism in guinea pig 0.5 hr after subcutaneous administration.; format: functional, organism-based; details: Cavia porcellus; target entry is the homologue from another species
# Method in brief: (§3)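 Guinea pigs were protected against a lethal serotonin dose, per the cited Roemer and Weidmann method. Test substance was given subcutaneously or orally, as named in each line. Protection was assessed at the stated interval after dosing (0.5, 6 or 24 h). ED50 (mg/kg) was estimated graphically by the Litchfield method.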
# [9] = target: T2, Serotonin (5-HT) receptor (Homo sapiens); test: Serotonin antagonism in guinea pig 0.5 hr after oral administration.; format: functional, organism-based; details: Cavia porcellus; target entry is the homologue from another species; method in brief: as §3
# Mus musculus [10] = test: 5 HTP (5-hydroxytryptophan) antagonism in mouse 0.5 h after subcutaneous administration (0.03-0.1 dose range).; format: functional; details: sc; method in brief: as §2
# [11] = target: T2, Serotonin (5-HT) receptor (Homo sapiens); test: Serotonin antagonism in guinea pig 6 h after subcutaneous administration.; format: functional, organism-based; details: Cavia porcellus; target entry is the homologue from another species; method in brief: as §3
# [12] = target: T2, Serotonin (5-HT) receptor (Homo sapiens); test: Serotonin antagonism in guinea pig 6 hr after oral administration.; format: functional, organism-based; details: Cavia porcellus; target entry is the homologue from another species; method in brief: as §3
# [13] = target: T2, Serotonin (5-HT) receptor (Homo sapiens); test: Serotonin antagonism in guinea pig 24 hr after subcutaneous administration.; format: functional, organism-based; details: Cavia porcellus; target entry is the homologue from another species; method in brief: as §3
# [14] = target: T2, Serotonin (5-HT) receptor (Homo sapiens); test: Serotonin antagonism in guinea pig 24 hr after oral administration.; format: functional, organism-based; details: Cavia porcellus; target entry is the homologue from another species; method in brief: as §3
# [15] = Mus musculus, po, read-out: ED50
# [16] = Mus musculus, Tail, po, read-out: ED50
# [17] = Mus musculus, Tail, sc, read-out: ED50
SMILES,ED50 (Mus musculus [1]; [15]),ED50 (Mus musculus [2]; [16]),ED50 (Mus musculus [3]; [17]),also measured
CN(C(=O)C1(C2(O)CCN(CCc3ccccc3Cl)CC2)CCCC1)C1CCCCC1.O=C(O)/C=C/C(=O)O,> 56 mg/kg,100 mg/kg,> 56 mg/kg,
CCC(=O)OC1(C(C)C(=O)N(C)C2CCCCC2)CCN(CCc2ccccc2Cl)CC1 (stereo unspecified),< 56 mg/kg,,< 3.2 mg/kg,
COc1ccccc1NC(=O)C(C)(C)C1(O)CCN(CCc2ccccc2Cl)CC1.Cl,< 56 mg/kg,,> 32 mg/kg,
CCCN(C(=O)C(C)C1(O)CCN(CCc2ccccc2Cl)CC1)c1ccccc1OC.O=C(O)/C=C/C(=O)O (stereo unspecified),1.8 mg/kg,5.4 mg/kg,0.11 mg/kg,IC50 (Opioid receptor [4]): 0.66 nM; IC50 (Opioid receptor [5]): 0.51 nM; ED50 (Mus musculus [6]): 0.015 mg/kg
CC(C(=O)N(C)c1ccc(Cl)cc1)C1(O)CCN(CCc2ccccc2Cl)CC1.O=C(O)/C=C/C(=O)O (stereo unspecified),9.7 mg/kg,> 56 mg/kg,6.8 mg/kg,
Br.CC(C)C(C(=O)N(C)C1CCCCC1)C1(O)CCN(CCc2ccccc2Cl)CC1 (stereo unspecified),< 56 mg/kg,> 100 mg/kg,> 56 mg/kg,
CCN(C(=O)C(C)(C)C1(O)CCN(CCc2ccccc2Cl)CC1)c1ccccc1OC.O=C(O)/C=C/C(=O)O,> 18 mg/kg,> 100 mg/kg,> 56 mg/kg,IC50 (Opioid receptor [4]): 35 nM; IC50 (Opioid receptor [5]): 7.5 nM
CC(C(=O)N(C)C1CCCCC1)C1(O)CCN(CCc2ccccc2Cl)CC1.O=C(O)/C=C\C(=O)O (stereo in doubt; 15),10.8 mg/kg,,,ED50 (Mus musculus [7]): 0.07 mg/kg; IC50 (Opioid receptor [4]): 450 nM; ED50 (Mus musculus [2]): 22 mg/kg; IC50 (Opioid receptor [5]): 45 nM; ED50 (Mus musculus [3]): 3.2 mg/kg
CN(C(=O)C1(C2(O)CCN(CCc3ccccc3Cl)CC2)CC1)C1CCCCC1.O=C(O)/C=C\C(=O)O,> 56 mg/kg,,10 mg/kg,
CCOc1ccccc1N(C)C(=O)C(C)C1(O)CCN(CCc2ccccc2Cl)CC1.O=C(O)/C=C/C(=O)O (stereo unspecified),1.8 mg/kg,< 32 mg/kg,0.51 mg/kg,IC50 (Opioid receptor [4]): 10 nM; IC50 (Opioid receptor [5]): 0.98 nM
Cc1ccc(CCN2CCC(O)(C(C)C(=O)N(C)C3CCCCC3)CC2)cc1.Cl (stereo unspecified),< 56 mg/kg,100 mg/kg,> 3.2 mg/kg,
COc1ccccc1N(C)C(=O)C(C)C1(O)CCN(CCc2ccccc2Cl)CC1.O=C(O)/C=C\C(=O)O (stereo unspecified),18 mg/kg,> 18 mg/kg,0.68 mg/kg,IC50 (Opioid receptor [4]): 51 nM; IC50 (Opioid receptor [5]): 3.3 nM
CN(C(=O)CC1(O)CCN(CCc2ccccc2Cl)CC1)C1CCCCC1.Cl,> 18 mg/kg,< 56 mg/kg,> 3.2 mg/kg,
CCCCC(C(=O)N(C)C1CCCCC1)C1(O)CCN(CCc2ccccc2Cl)CC1.O=C(O)/C=C/C(=O)O (stereo unspecified),> 56 mg/kg,> 100 mg/kg,> 56 mg/kg,
CCCCN(CCCC)C(=O)C(C)C1(O)CCN(CCc2ccccc2Cl)CC1.O=C(O)/C=C/C(=O)O (stereo unspecified),< 30 mg/kg,< 100 mg/kg,< 50 mg/kg,
C=CCN(C(=O)C(C)C1(O)CCN(CCc2ccccc2Cl)CC1)C1CCCCC1.O=C(O)/C=C\C(=O)O (stereo unspecified),< 32 mg/kg,,4 mg/kg,IC50 (Opioid receptor [4]): 20 nM; IC50 (Opioid receptor [5]): 2.4 nM
"CC(C(=O)N(C)C1CCCCC1)C1(O)CCN(CCc2ccccc2Cl)CC1.O=C(O)/C=C\C(=O)O (single isomer, unassigned; (-))",,,,ED50 (Mus musculus [1]): 20 mg/kg; ED50 (Mus musculus [2]): 100 mg/kg; ED50 (Mus musculus [3]): 42 mg/kg
C=CCN1CCC(O)(C(C)C(=O)N(C)C2CCCCC2)CC1.O=C(O)/C=C/C(=O)O (stereo unspecified),1 mg/kg,,32 mg/kg,
Br.COc1cccc(CCN2CCC(O)(C(C)C(=O)N(C)C3CCCCC3)CC2)c1 (stereo unspecified),> 18 mg/kg,,18 mg/kg,
CCOc1ccccc1N(CC)C(=O)C(C)C1(O)CCN(CCc2ccccc2Cl)CC1 (stereo unspecified),1.8 mg/kg,10 mg/kg,0.26 mg/kg,IC50 (Opioid receptor [4]): 1.8 nM; IC50 (Opioid receptor [5]): 0.55 nM
CN1CCC(=C2c3ccccc3CCc3sccc32)CC1 [PIZOTYLINE],,,,ED50 (Mus musculus [6]): 0.015 mg/kg

SMILES,ED50 (Mus musculus [1]; [15]),ED50 (Mus musculus [2]; [16]),ED50 (Mus musculus [3]; [17]),also measured
CC(C(=O)N(C)c1cccc(O)c1)C1(O)CCN(CCc2ccccc2Cl)CC1.O=C(O)/C=C/C(=O)O (stereo unspecified),> 18 mg/kg,,> 56 mg/kg,
C#CCN(C(=O)C(C)C1(O)CCN(CCc2ccccc2Cl)CC1)c1ccccc1OC.O=C(O)/C=C\C(=O)O (stereo unspecified),0.56 mg/kg,5.4 mg/kg,0.13 mg/kg,IC50 (Opioid receptor [4]): 4.2 nM; IC50 (Opioid receptor [5]): 0.41 nM
CC(C(=O)N(C)C1CCCCC1)C1(O)CCN(CCc2ccccc2)CC1.Cl (stereo unspecified),18 mg/kg,> 56 mg/kg,18 mg/kg,
CN(C(=O)C(C)(C)C1(O)CCN(CCc2ccccc2Cl)CC1)C1CCCCC1 [PIPRADIMADOL],26 mg/kg,> 100 mg/kg,21 mg/kg,ED50 [8]: 0.055 mg/kg; IC50 (Opioid receptor [4]): 825 nM; ED50 [9]: 0.103 mg/kg; IC50 (Opioid receptor [5]): 550 nM; ED50 (Mus musculus [10]): 0.1 mg/kg; ED50 [11]: 0.05 mg/kg; ED50 [12]: 0.14 mg/kg; ED50 [13]: > 0.1 mg/kg; ED50 [14]: 0.135 mg/kg
CCCN(C(=O)C(C)C1(OC(=O)CC)CCN(CCc2ccccc2Cl)CC1)c1ccccc1OC.O=C(O)/C=C\C(=O)O (stereo unspecified),1 mg/kg,100 mg/kg,32 mg/kg,
CC(C(=O)N(C)C1CCCCC1)C1(O)CCN(CCc2ccccc2Cl)CC1 (stereo unspecified) [PIPRAMADOL],10 mg/kg,100 mg/kg,3.8 mg/kg,
CC(C(=O)N(C1CCCCC1)C1CCCCC1)C1(O)CCN(CCc2ccccc2Cl)CC1.Cl (stereo unspecified),< 56 mg/kg,> 100 mg/kg,> 56 mg/kg,
CC(C(=O)NC1CCCCC1)C1(O)CCN(CCc2ccccc2Cl)CC1.O=C(O)/C=C\C(=O)O (stereo unspecified),> 56 mg/kg,< 56 mg/kg,> 3.2 mg/kg,
CC(C(=O)N(C1CCCCC1)C(C)(C)C)C1(O)CCN(CCc2ccccc2Cl)CC1.O=C(O)/C=C/C(=O)O (stereo unspecified),< 56 mg/kg,> 56 mg/kg,> 10 mg/kg,
Br.CCCCCCCN1CCC(O)(C(C)C(=O)N(C)C2CCCCC2)CC1 (stereo unspecified),> 56 mg/kg,> 100 mg/kg,> 56 mg/kg,
COc1ccccc1NC(=O)C(C)C1(O)CCN(CCc2ccccc2Cl)CC1.O=C(O)/C=C/C(=O)O (stereo unspecified),5.6 mg/kg,,> 18 mg/kg,
CC(C(=O)N(C)C1CCCCC1)C1(O)CCN(C)CC1.Cl (stereo unspecified),> 56 mg/kg,> 100 mg/kg,> 56 mg/kg,
CC(C(=O)N(C)C1CCCCC1)C1CCN(CCc2ccccc2Cl)CC1.Cl (stereo unspecified),< 18 mg/kg,37 mg/kg,2.9 mg/kg,
CCN(C(=O)C(C)C1(O)CCN(CCc2ccccc2Cl)CC1)c1ccccc1OC.O=C(O)/C=C/C(=O)O (stereo unspecified),56 mg/kg,4.9 mg/kg,0.07 mg/kg,IC50 (Opioid receptor [4]): 6.3 nM; IC50 (Opioid receptor [5]): 0.94 nM; ED50 (Mus musculus [10]): 0.07 mg/kg
CN1CC[C@]23c4c5ccc(O)c4O[C@H]2[C@@H](O)C=C[C@H]3[C@H]1C5 [MORPHINE],1.4 mg/kg,23 mg/kg,3.4 mg/kg,
CC(C(=O)N(C)C1CCCCC1)C1(O)CCN(CCc2ccccc2Cl)CC1 (stereo in doubt; 15),,,,ED50 [8]: 0.015 mg/kg; ED50 [9]: 0.01 mg/kg; ED50 [11]: 0.007 mg/kg; ED50 [12]: 0.009 mg/kg; ED50 [13]: 0.028 mg/kg; ED50 [14]: 0.045 mg/kg
CCCCNC(=O)C(C)C1(O)CCN(CCc2ccccc2Cl)CC1 (stereo unspecified),> 32 mg/kg,< 100 mg/kg,> 18 mg/kg,
CCCN(C(=O)C(C)C1(O)CCN(CCc2ccccc2Cl)CC1)C1CCCCC1 (stereo unspecified),< 32 mg/kg,56 mg/kg,> 10 mg/kg,
C=CCN(C(=O)C(C)C1(O)CCN(CCc2ccccc2Cl)CC1)c1ccccc1OC.O=C(O)/C=C\C(=O)O (stereo unspecified),0.56 mg/kg,7.6 mg/kg,0.09 mg/kg,IC50 (Opioid receptor [4]): 2.9 nM; IC50 (Opioid receptor [5]): 0.41 nM
CN1CCC(=C2c3ccccc3C=Cc3ccccc32)CC1 [CYPROHEPTADINE],,,,ED50 (Mus musculus [6]): 0.015 mg/kg
